Active and inactive are the calls of the source. The rule behind the calls is not given here.
Assays:
KG-1a [1] = test: Cytotoxicity against human KG-1a cells assessed as cell death incubated for 72 hrs by flow cytometry based Annexin V/7-AAD assay; format: functional
Summary of the method: (§1)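 Cell suspensions from confluent flasks (10^5 cells per well) exposed 72 h at 37°C, humidified 5% CO2, to compound over experimentally set concentration ranges, with drug-free controls. Cells harvested by centrifugation, Annexin V/7-AAD flow cytometry. Triplicate experiments; LC50 by non-linear regression of sigmoidal dose-response curves, mean ± SEM.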

HT-29 [2] = test: Cytotoxicity against human HT-29 cells assessed as cell death incubated for 72 hrs by flow cytometry based Annexin V/7-AAD assay; format: functional; conditions: read-out: LC50 (the source's name); summary of the method: as §1
LNCaP = test: Cytotoxicity against human LNCaP cells assessed as cell death incubated for 72 hrs by flow cytometry based Annexin V/7-AAD assay; format: functional; conditions: read-out: LC50 (the source's name); summary of the method: as §1
BXPC-3 = test: Cytotoxicity against human BXPC-3 cells assessed as cell death incubated for 72 hrs by MTS assay; format: functional; conditions: read-out: LC50 (the source's name)
Summary of the method: (§2)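 Contracted MTS viability test (BxPC-3, MIA PaCa-2, HT-29, SW620), cells plated the day before dosing. 72 h exposure to 9 serial 3.16-fold dilutions, highest 198 μM, then MTS for 4 h at 37°C and absorbance read. Run in duplicate; LC50 (concentration giving 50% cell death) taken from curve fit as mean.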

MIA PaCa-2 = test: Cytotoxicity against human MIA PaCa-2 cells assessed as cell death incubated for 72 hrs by MTS assay; format: functional; conditions: read-out: LC50 (the source's name); summary of the method: as §2
[3] = Stability in human plasma assessed as half life; format: ADME, cell-free; conditions: time <=24 hrs
KG-1a [4] = test: Cytotoxicity against human KG-1a cells assessed as viable cells at 0.25 uM for 48 hrs by FITC-PE analysis (reference value: 3.9 to 4%); format: functional
Summary of the method: (§3)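 KG1a AML cells were kept in RPMI with 20% foetal calf serum and penicillin/streptomycin, then exposed to a wide concentration range of each nucleoside or ProTide. Cells were stained with anti-CD34 (FITC) and anti-CD38 (PE) and read by flow cytometry. The CD34⁺/CD38⁻ stem-cell subset was expressed as a percentage of viable cells. Results are the mean ±SEM of five independent experiments.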

KG-1a [5] = test: Cytotoxicity against human KG-1a cells assessed as viable cells at 0.5 uM for 48 hrs by FITC-PE analysis (reference value: 3.9%); format: functional; summary of the method: as §3
[6] = Drug uptake in human KG-1a cell leukemic stem cells fraction assessed as intracellular accumulation at 1 uM treated for 1 hr by mass spectrometry analysis; format: ADME
Summary of the method: (§4)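 KG1a cells (5×10^6, DMEM + 10% FCS) exposed to 1 μM compound for 1 h, harvested, then FACS-sorted into CD34+/CD38− LSC and CD34+/CD38+ bulk fractions. Pellets lysed; intracellular triphosphate quantified by mass spectrometry against a nucleoside standard curve. Five independent experiments in triplicate, mean ± SEM.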

[7] = Drug uptake in human KG-1a cell bulk tumor fraction assessed as intracellular accumulation at 1 uM treated for 1 hr by mass spectrometry analysis; format: ADME; summary of the method: as §4
KG-1a [8] = test: Cytotoxicity against human KG-1a cells assessed as viable cells at 1 uM for 48 hrs by FITC-PE analysis (reference value: 3.9 to 4%); format: functional; summary of the method: as §3
MDA-MB-231 = test: Cytotoxicity against human MDA-MB-231 cells incubated for 72 hrs by flow cytometry using Annexin V/7-AAD assay; format: functional; conditions: read-out: LC50 (the source's name); summary of the method: as §1
HCT-116 = test: Cytotoxicity against human HCT-116 cells assessed as cell death incubated for 72 hrs by flow cytometry based Annexin V/7-AAD assay; format: functional; conditions: read-out: LC50 (the source's name); summary of the method: as §1
SW-620 [9] = test: Cytotoxicity against human SW-620 cells assessed as cell death incubated for 72 hrs by MTS assay; format: functional; conditions: read-out: LC50 (the source's name); summary of the method: as §2
[10] = Metabolic stability in cryopreserved human hepatocytes assessed as half life at 1 uM for 60 mins by HPLC-MS/MS analysis; format: ADME, cell-based, Hepatocyte; conditions: for t1/2: hepatocytes, 1 h, 1 µM
Summary of the method: (§5)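 Pooled cryopreserved human hepatocytes thawed, washed and resuspended in Krebs-Henseleit buffer pH 7.3. Compound at 1 μM final, incubated 0 and 60 min at 37°C/5% CO2. Quenched with acetonitrile, centrifuged; supernatant analysed by HPLC-MS/MS.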

[11] = Metabolic stability in cryopreserved human hepatocytes assessed as parent compound remaining at 1 uM for 60 mins by HPLC-MS/MS analysis; format: ADME, cell-based, Hepatocyte; summary of the method: as §5
KG-1a [12] = test: Potency index, ratio of FUDR LC50 to test compound LC50 for human KG-1a cells incubated for 72 hrs by flow cytometry using Annexin V/7-AAD assay; format: functional
Summary of the method: (§6)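 Annexin V/7-AAD flow cytometry after 72 h exposure at 37°C, 5% CO2, drug-free controls included, triplicate. LC50 by non-linear regression. Index is reference nucleoside LC50 (5-FU for HT-29, FUDR for KG1a) divided by test compound LC50.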

HT-29 [13] = test: Potency index, ratio of 5-FU LC50 to test compound LC50 for human HT-29 cells for 72 hrs by flow cytometry using Annexin V/7-AAD assay; format: functional; summary of the method: as §6
[14] = Prodrug activation assessed as carboxypeptidase Y-mediated metabolite A release measured within 10 mins by NMR analysis; format: ADME; conditions: saccharomyces cerevisiae
Summary of the method: (§7)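 ProTide (3.5 mg) in acetone-d6 with Trizma buffer pH 7.6. Control 31P NMR taken, then carboxypeptidase Y (0.1 mg in Trizma) added. 31P NMR spectra (202 MHz, 25°C) collected with 64 scans every 7 min. Parent and metabolite A/C fractions followed by peak integration over time.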

KG-1a [15] = test: Cytotoxicity against human KG-1a cells assessed as reduction in leukemic stem cells fraction at >= 0.07 uM after 48 hrs by FACS assay; format: functional, cell-based; conditions: dose microM >=0.07, time 48.0 hrs; summary of the method: as §3
KG-1a [16] = test: Cytotoxicity against human KG-1a cells assessed as reduction in leukemic stem cells fraction >= 0.25 uM measured after 48 hrs by FACS assay; format: functional, cell-based; conditions: dose microM >=0.25, time 48.0 hrs
[17] = Prodrug activation assessed as carboxypeptidase Y-mediated metabolite A release measured upto 120 mins by NMR analysis; format: ADME; conditions: saccharomyces cerevisiae, 2 h; summary of the method: as §7
[18] = Prodrug activation assessed as carboxypeptidase Y-mediated metabolite C release measured upto 120 mins by NMR analysis; format: ADME; conditions: saccharomyces cerevisiae, 2 h; summary of the method: as §7
KG-1a [19] = test: Cytotoxicity against human KG-1a cells assessed as reduction in leukemic stem cells fraction up to 5 uM measured after 48 hrs by FACS assay; format: functional, cell-based; conditions: dose microM <=5, time 48.0 hrs
KG-1a [20] = test: Cytotoxicity against human KG-1a cells assessed as reduction in leukemic stem cells fraction up to 2.5 uM measured after 48 hrs by FACS assay; format: functional, cell-based; conditions: dose microM <=2.5, time 48.0 hrs; summary of the method: as §3
SW-620 [21] = test: Potency index, ratio of 5-FU LC50 to test compound LC50 for human SW-620 cells incubated for 72 hrs by MTS assay; format: functional
Summary of the method: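 SW620 MTS assay: 72 h exposure to 9 serial 3.16-fold dilutions from 198 μM, MTS 4 h at 37°C, absorbance read, duplicate. LC50 from curve fit; index is 5-FU LC50 divided by test compound LC50.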

[22] = Prodrug activation assessed as carboxypeptidase Y-mediated metabolism by measuring compound remaining within 10 mins by NMR analysis; format: ADME; conditions: saccharomyces cerevisiae; summary of the method: as §7

In the case of C[C@H](NP(=O)(OC[C@H]1O[C@@H](n2ccc(N)nc2=O)C(F)(F)[C@@H]1O)Oc1ccccc1)C(=O)OCc1ccccc1 (some centres undefined) [FOSGEMCITABINE PALABENAMIDE], the LC50 (KG-1a [1]) is reported as 0.28 µM, the CC50 (HT-29 [2]; Homo sapiens, HT-29, 72 h) is reported as 1.3 µM and the CC50 (LNCaP) is reported as 3.1 µM. For the same compound, the CC50 (BXPC-3) was 2.29 µM, the CC50 (MIA PaCa-2) was 0.1 µM and the half-life [3] was 498 min. The Activity (KG-1a [4]) was 2.7%, the Activity (KG-1a [5]) was 2.5% and the Drug uptake [6] was “Active”. The Drug uptake [7] was “Active” and the Activity (KG-1a [8]) was 1.9%.
C[C@H](NP(=O)(OC[C@H]1O[C@@H](n2cc(F)c(=O)[nH]c2=O)C[C@@H]1O)Oc1cccc2ccccc12)C(=O)OCc1ccccc1 (stereo in doubt; form 1) [FOSIFLOXURIDINE NAFALBENAMIDE] gave an LC50 (KG-1a [1]; 72 h) of 0.053 µM, a CC50 (MDA-MB-231; Homo sapiens, MDA-MB-231, 72 h) of 2.8 µM and a CC50 (HCT-116; Homo sapiens, HCT-116, 72 h) of 3.1 µM. The CC50 (HT-29 [2]; Homo sapiens, HT-29, 72 h) was 1.7 µM, the CC50 (SW-620 [9]; Homo sapiens, SW-620, 72 h) was 1.84 µM and the half-life [3] was 582 min. It also gave a half-life at 1 µM ([10]; cryopreserved hepatocytes) of 34 min, a remaining at 1 h, 1 µM ([11]; cryopreserved hepatocytes, read-out: Stability) of 30% and a RatioLC50 (KG-1a [12]) of 23.
C[C@H](NP(=O)(OC[C@H]1O[C@@H](n2cc(F)c(=O)[nH]c2=O)C[C@@H]1O)Oc1cccc2ccccc12)C(=O)OCc1ccccc1 (stereo in doubt; form 2) [FOSIFLOXURIDINE NAFALBENAMIDE] showed a RatioLC50 (HT-29 [13]) of 13, an LC50 (KG-1a [1]; 72 h) of 0.052 µM and a CC50 (MDA-MB-231; 72 h) of 3.6 µM. For the same compound, the CC50 (HCT-116; 72 h) was 4.3 µM, the CC50 (HT-29 [2]; 72 h) was 2.1 µM and the CC50 (SW-620 [9]; 72 h) was 2.37 µM. For the same compound, the t1/2 [10] was 53 min, the Stability ([11]; hepatocytes, 1 h, 1 µM) was 40% and the Drug metabolism [14] was “Metabolite_Detected”.
With C[C@H](NP(=O)(OC[C@H]1O[C@@H](n2cc(F)c(=O)[nH]c2=O)C[C@@H]1O)Oc1cccc2ccccc12)C(=O)OCc1ccccc1 (stereo in doubt; form 2) the Activity (KG-1a [15]) was “Active”.
C[C@H](N[P@@](=O)(OC[C@H]1O[C@@H](n2ccc(N)nc2=O)C(F)(F)[C@@H]1O)Oc1ccccc1)C(=O)OCc1ccccc1 gave an LC50 (KG-1a [1]) of 0.25 µM, a CC50 (HT-29 [2]; Homo sapiens, HT-29, 72 h) of 1 µM and a CC50 (LNCaP) of 3.4 µM. For the same compound, the CC50 (BXPC-3) was 1.29 µM, the CC50 (MIA PaCa-2) was 0.19 µM and the Activity (KG-1a [16]) was “Active”. For the same compound, the Drug metabolism [17] was “Metabolite_Notdetected” and the Drug metabolism [18] was “Metabolite_Detected”.
Compound O=c1[nH]cc(F)c(=O)[nH]1 [FLUOROURACIL] has an LC50 (KG-1a [1]) of 1.4 µM, a CC50 (MDA-MB-231; Homo sapiens, MDA-MB-231, 72 h) of 12.6 µM and a CC50 (HCT-116; Homo sapiens, HCT-116, 72 h) of 3.7 µM. It also gave a CC50 (HT-29 [2]; Homo sapiens, HT-29, 72 h) of 5.5 µM, a CC50 (SW-620 [9]; Homo sapiens, SW-620, 72 h) of 7.98 µM and a half-life [3] of 8 min. The Activity (KG-1a [19]) was “inactive”.
For C[C@H](NP(=O)(OC[C@H]1O[C@@H](n2cc(F)c(=O)[nH]c2=O)C[C@@H]1O)Oc1cccc2ccccc12)C(=O)OCc1ccccc1 (stereo in doubt; form 3), the Activity (KG-1a [15]) was “Active”.
C[C@H](N[P@](=O)(OC[C@H]1O[C@@H](n2ccc(N)nc2=O)C(F)(F)[C@@H]1O)Oc1ccccc1)C(=O)OCc1ccccc1 showed an LC50 (KG-1a [1]) of 0.31 µM, a CC50 (HT-29 [2]; Homo sapiens, HT-29, 72 h) of 1.5 µM and a CC50 (LNCaP) of 2.6 µM. For the same compound, the CC50 (BXPC-3) was 2.44 µM, the CC50 (MIA PaCa-2) was 0.03 µM and the Activity (KG-1a [16]) was “Active”.
Nc1ccn([C@@H]2O[C@H](CO)[C@@H](O)C2(F)F)c(=O)n1 [GEMCITABINE] showed an LC50 (KG-1a [1]) of 1.8 µM, a CC50 (HT-29 [2]; Homo sapiens, HT-29, 72 h) of 0.7 µM and a CC50 (LNCaP) of 2.8 µM. The CC50 (BXPC-3) was 0.74 µM, the CC50 (MIA PaCa-2) was 0.01 µM and the Activity (KG-1a [4]) was 4.1%. The Activity (KG-1a [5]) was 3.9%, the Activity (KG-1a [20]) was “inactive” and the Activity (KG-1a [8]) was 3.8%.
C[C@H](NP(=O)(OC[C@H]1O[C@@H](n2cc(F)c(=O)[nH]c2=O)C[C@@H]1O)Oc1cccc2ccccc12)C(=O)OCc1ccccc1 (stereo in doubt; form 3) [FOSIFLOXURIDINE NAFALBENAMIDE] gave an LC50 (KG-1a [1]; 72 h) of 0.055 µM, a CC50 (MDA-MB-231; 72 h) of 2.5 µM and a CC50 (HCT-116; 72 h) of 2.6 µM. The CC50 (HT-29 [2]; 72 h) was 1.5 µM, the CC50 (SW-620 [9]; 72 h) was 1.46 µM and the RatioLC50 (SW-620 [21]) was 4. It also gave a t1/2 [10] of 47 min and an Activity [22] of 28%.

Source: ChEMBL document CHEMBL5029146, “Single Diastereomers of the Clinical Anticancer ProTide Agents NUC-1031 and NUC-3373 Preferentially Target Cancer Stem Cells In Vitro” (J Med Chem, 2021)
